ChEMBL document CHEMBL4038314, “Synthetic Modification within the "RPRL" Region of Apelin Peptides: Impact on Cardiovascular Activity and Stability to Neprilysin and Plasma Degradation” (J Med Chem, 2017)
Calls of active or inactive are those of the source. The rule behind the calls is not given here. Starred links: 1 amine or outer side, 2 acyl side, 3 side chain; linkers in the order of their positions; H or OH if unused. Non-standard residues stand in square brackets, D forms with d. Residues, ends and D or L forms follow the SMILES beside them. Phe(4-Br) = N[C@@H](Cc1ccc(Br)cc1)C(=O)O; X1 = N=C(N)NCCCN(N[*:1])C(=O)[*:2]; αMeR = C[C@](N)(CCCNC(=N)N)C(=O)O; NMeL = CN[C@@H](CC(C)C)C(=O)O; αMeL = CC(C)C[C@](C)(N)C(=O)O; Nle = CCCC[C@H](N)C(=O)O; Aib = CC(C)(N)C(=O)O

Key:
[1] = tested on: Heart; assay: Cardioprotective activity against Langendorff isolated mouse heart ischemia-reperfusion model assessed as improvement in LVDP at 1 uM administered for 10 mins during start of 40 mins reperfusion period post 30 mins ischemic induction; type: functional, tissue-based
Procedure, shortened: (§1)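 Mouse hearts (heparinized, isoflurane 1.5−2%) excised and Langendorff-perfused at constant 80 mmHg with modified Krebs−Henseleit buffer, 37 °C, 95% O2/5% CO2, pH 7.4. After 10 min baseline, 30 min global ischemia, then 40 min reperfusion. Peptide at 1 μM given for the first 10 min of reperfusion, with saline sham and native apelin-17 as controls. Left ventricular function recorded continuously.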

[2] = tested on: Heart; assay: Cardioprotective activity against Langendorff isolated mouse heart ischemia-reperfusion model assessed as improvement in RPP at 1 uM administered for 10 mins during start of 40 mins reperfusion period post 30 mins ischemic induction; type: functional, tissue-based; procedure, shortened: as §1
[3] = tested on: Mus musculus; assay: Cardiovascular activity in anesthetized mouse assessed as decrease in blood pressure at 1.4 uM/kg, iv relative to control; type: functional, organism-based
Procedure, shortened: (§2)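 Mice under 1.5% isoflurane, body temperature held at 36 °C on a heating pad. Aorta cannulated via the right carotid artery with a 1.2F PV loop catheter to record arterial pressure and heart rate continuously. Peptide given systemically through the right internal jugular vein.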

[4] = molecular target: T1, Neprilysin (Homo sapiens, UniProt P08473); assay: Drug degradation in human plasma assessed as NEP-mediated degradation by measuring amount of apelin remaining after 60 mins by RP-HPLC analysis; type: ADME; conditions: 1 h
T1 sequence (P08473 whole entry): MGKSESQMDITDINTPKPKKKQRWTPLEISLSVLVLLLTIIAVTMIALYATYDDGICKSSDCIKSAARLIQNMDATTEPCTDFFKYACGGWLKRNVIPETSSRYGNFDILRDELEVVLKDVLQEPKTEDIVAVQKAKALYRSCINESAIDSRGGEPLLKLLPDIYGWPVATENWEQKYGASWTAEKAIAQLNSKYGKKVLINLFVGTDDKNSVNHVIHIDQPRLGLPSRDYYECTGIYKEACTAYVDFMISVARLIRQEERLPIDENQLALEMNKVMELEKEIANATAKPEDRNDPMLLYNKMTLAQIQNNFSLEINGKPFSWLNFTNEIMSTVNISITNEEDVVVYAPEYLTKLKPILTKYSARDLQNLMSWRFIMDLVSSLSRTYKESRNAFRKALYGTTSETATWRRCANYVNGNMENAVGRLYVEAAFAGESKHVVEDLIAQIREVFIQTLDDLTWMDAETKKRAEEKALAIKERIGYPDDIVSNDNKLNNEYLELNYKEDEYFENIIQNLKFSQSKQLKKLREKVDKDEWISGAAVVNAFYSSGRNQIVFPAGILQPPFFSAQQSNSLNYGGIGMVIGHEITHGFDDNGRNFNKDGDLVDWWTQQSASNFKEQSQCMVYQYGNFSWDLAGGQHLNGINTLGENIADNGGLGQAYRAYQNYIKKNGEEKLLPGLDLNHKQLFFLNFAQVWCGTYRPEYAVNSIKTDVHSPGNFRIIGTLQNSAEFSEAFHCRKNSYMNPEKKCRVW
Procedure, shortened: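 Human plasma (20 μL) prewarmed to 37 °C, then 5 μL of 400 μM peptide added and incubated for set times; done in triplicate. Quenched with 10% aqueous TFA, dansyl-YVG internal standard added, and peptides recovered on a C18 spin column with 40% acetonitrile/0.1% TFA. Analysed by C18 RP-HPLC; peptide/standard peak-area ratio compared with the 0 min ratio.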

[5] = tested on: Mus musculus; assay: Cardiotoxicity in anesthetized mouse assessed as induction of tachycardia at 1.4 uM/kg, iv relative to control; type: toxicity, organism-based; conditions: in vivo, 1.4 µmol/kg; procedure, shortened: as §2
[6] = tested on: Heart; assay: Cardioprotective activity against Langendorff isolated mouse heart ischemia-reperfusion model assessed as minimum derivative change in diastolic pressure over time at 1 uM administered for 10 mins during start of 40 mins reperfusion period post 30 mins ischemic induction; type: functional, tissue-based; procedure, shortened: as §1
[7] = molecular target: T1, Neprilysin; assay: Inhibition of recombinant human NEP using pyr-1-apelin-13 as substrate assessed as peptide degradation at 1 mM preincubated for 10 mins followed by substrate addition measured after 72 hrs by LC-MS analysis; conditions: 1000 µM
Procedure, shortened: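 Recombinant human NEP, 3.1 nM in Tris/NaCl/10 μM ZnCl2 buffer, pH 7.5, preincubated 10 min at 37 °C with 5 μL of 1 mM analogue stock (equimolar to substrate) plus dansyl-YVG standard. Then 5 μL of 1 mM pyr-1-apelin-13 added. Aliquots taken at 0, 1, 4, 24 and 72 h and analysed by LC−MS; duplicate per time point.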

[8] = molecular target: T1, Neprilysin; assay: Drug metabolism assessed as recombinant human NEP-medited peptide proteolysis at 1 mM up to 72 hrs by LC-MS analysis; type: ADME; conditions: 1000 µM
Procedure, shortened: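 Recombinant human NEP, 3.1 nM final in 100 mM Tris, 100 mM NaCl, 10 μM ZnCl2, pH 7.5, preincubated 10 min at 37 °C. Then 5 μL of 1 mM peptide stock and dansyl-YVG internal standard added; incubated at 37 °C for up to 72 h. Extracted-ion LC−MS ratio of parent to standard compared with 0 h and converted to percent cleaved.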

[9] = tested on: Heart; assay: Cardioprotective activity against Langendorff isolated mouse heart ischemia-reperfusion model assessed as maximum derivative change in systolic pressure over time at 1 uM administered for 10 mins during start of 40 mins reperfusion period post 30 mins ischemic induction; type: functional, tissue-based; procedure, shortened: as §1

| Compound | Drug degradation [4] | inhibition (INH) [7] | Drug metabolism [8] | Activity [1] | Activity [2] | Activity [3] | Activity [5] | Activity [6] | Activity [9] |
| --- | --- | --- | --- | --- | --- | --- | --- | --- | --- |
| CCCC[C@H](NC(=O)[C@@H]1CCCN1C(=O)CNC(=O)[C@H](CCCCN)NC(=O)[C@H](Cc1c[nH]cn1)NC(=O)[C@H](CO)NC(=O)[C@H](CC(C)C)N(C)C(=O)[C@H](CCCNC(=N)N)NC(=O)[C@@H]1CCCN1C(=O)[C@H](CCCNC(=N)N)NC(=O)[C@H](CCC(N)=O)NC(=O)[C@H](CCCNC(=N)N)NC(=O)[C@H](CCCNC(=N)N)NC(=O)[C@H](Cc1ccccc1)NC(=O)[C@@H](N)CCCCN)C(=O)NC(C)(C)C(=O)N[C@@H](Cc1ccc(Br)cc1)C(=O)O (H-KFRRQRPR[NMeL]SHKGP[Nle][Aib][Phe(4-Br)]-OH) | 47% | Not Active | Metabolite_Notdetected | Active | Active | Active | Toxic | Active | Active |
| CCCC[C@H](NC(=O)[C@@H]1CCCN1C(=O)CNC(=O)[C@H](CCCCN)NC(=O)[C@H](Cc1c[nH]cn1)NC(=O)[C@H](CO)NC(=O)[C@H](CC(C)C)NC(=O)[C@H](CCCNC(=N)N)NC(=O)[C@@H]1CCCN1C(=O)[C@H](CCCNC(=N)N)NC(=O)[C@H](CCC(N)=O)NC(=O)[C@H](CCCNC(=N)N)NC(=O)[C@H](CCCNC(=N)N)NC(=O)[C@H](Cc1ccccc1)NC(=O)[C@@H](N)CCCCN)C(=O)NC(C)(C)C(=O)N[C@@H](Cc1ccc(Br)cc1)C(=O)O (H-KFRRQRPRLSHKGP[Nle][Aib][Phe(4-Br)]-OH) | 35% |  | Metabolite_Detected |  |  | Active | Toxic |  |  |
| CCCC[C@H](NC(=O)[C@@H]1CCCN1C(=O)CNC(=O)[C@H](CCCCN)NC(=O)[C@H](Cc1c[nH]cn1)NC(=O)[C@H](CO)NC(=O)[C@H](CC(C)C)NC(=O)N(CCCNC(=N)N)NC(=O)[C@@H]1CCCN1C(=O)[C@H](CCCNC(=N)N)NC(=O)[C@H](CCC(N)=O)NC(=O)[C@H](CCCNC(=N)N)NC(=O)[C@H](CCCNC(=N)N)NC(=O)[C@H](Cc1ccccc1)NC(=O)[C@@H](N)CCCCN)C(=O)NC(C)(C)C(=O)N[C@@H](Cc1ccc(Br)cc1)C(=O)O (H-KFRRQRP[X1]LSHKGP[Nle][Aib][Phe(4-Br)]-OH) | 94% | Not Active | Metabolite_Notdetected | Active | Active | Active | Toxic | Active | Active |
| CCCC[C@H](NC(=O)[C@@H]1CCCN1C(=O)CNC(=O)[C@H](CCCCN)NC(=O)[C@H](Cc1c[nH]cn1)NC(=O)[C@H](CO)NC(=O)[C@](C)(CC(C)C)NC(=O)[C@H](CCCNC(=N)N)NC(=O)[C@@H]1CCCN1C(=O)[C@H](CCCNC(=N)N)NC(=O)[C@H](CCC(N)=O)NC(=O)[C@H](CCCNC(=N)N)NC(=O)[C@H](CCCNC(=N)N)NC(=O)[C@H](Cc1ccccc1)NC(=O)[C@@H](N)CCCCN)C(=O)NC(C)(C)C(=O)N[C@@H](Cc1ccc(Br)cc1)C(=O)O (H-KFRRQRPR[αMeL]SHKGP[Nle][Aib][Phe(4-Br)]-OH) | 48% | Not Active | Metabolite_Notdetected |  |  |  | Toxic |  |  |
| CCCC[C@H](NC(=O)[C@@H]1CCCN1C(=O)CNC(=O)[C@H](CCCCN)NC(=O)[C@H](Cc1c[nH]cn1)NC(=O)[C@H](CO)NC(=O)[C@H](CC(C)C)NC(=O)[C@](C)(CCCNC(=N)N)NC(=O)[C@@H]1CCCN1C(=O)[C@H](CCCNC(=N)N)NC(=O)[C@H](CCC(N)=O)NC(=O)[C@H](CCCNC(=N)N)NC(=O)[C@H](CCCNC(=N)N)NC(=O)[C@H](Cc1ccccc1)NC(=O)[C@@H](N)CCCCN)C(=O)NC(C)(C)C(=O)N[C@@H](Cc1ccc(Br)cc1)C(=O)O (H-KFRRQRP[αMeR]LSHKGP[Nle][Aib][Phe(4-Br)]-OH) | 55% | Not Active | Metabolite_Notdetected |  |  |  | Toxic |  |  |
| CSCC[C@H](NC(=O)[C@@H]1CCCN1C(=O)CNC(=O)[C@H](CCCCN)NC(=O)[C@H](Cc1cnc[nH]1)NC(=O)[C@H](CO)NC(=O)[C@H](CC(C)C)NC(=O)[C@H](CCCNC(=N)N)NC(=O)[C@@H]1CCCN1C(=O)[C@H](CCCNC(=N)N)NC(=O)[C@H](CCC(N)=O)NC(=O)[C@H](CCCNC(=N)N)NC(=O)[C@H](CCCNC(=N)N)NC(=O)[C@H](Cc1ccccc1)NC(=O)[C@@H](N)CCCCN)C(=O)N1CCC[C@H]1C(=O)N[C@@H](Cc1ccccc1)C(=O)O | 39% |  | Metabolite_Detected | Active | Active | Active | Toxic | Active | Active |
| CCCC[C@H](NC(=O)[C@@H]1CCCN1C(=O)CNC(=O)[C@H](CCCCN)NC(=O)[C@H](Cc1c[nH]cn1)NC(=O)[C@H](CO)NC(=O)[C@@H](CC(C)C)NC(=O)[C@H](CCCNC(=N)N)NC(=O)[C@@H]1CCCN1C(=O)[C@H](CCCNC(=N)N)NC(=O)[C@H](CCC(N)=O)NC(=O)[C@H](CCCNC(=N)N)NC(=O)[C@H](CCCNC(=N)N)NC(=O)[C@H](Cc1ccccc1)NC(=O)[C@@H](N)CCCCN)C(=O)NC(C)(C)C(=O)N[C@@H](Cc1ccc(Br)cc1)C(=O)O (H-KFRRQRPR[dL]SHKGP[Nle][Aib][Phe(4-Br)]-OH) | 80% | Not Active | Metabolite_Notdetected |  |  |  | Toxic |  |  |

Continued, in another order:

| Drug degradation [4] | inhibition (INH) [7] | Drug metabolism [8] | Compound | Activity [1] | Activity [2] | Activity [3] | Activity [5] | Activity [6] | Activity [9] |
| --- | --- | --- | --- | --- | --- | --- | --- | --- | --- |
| 12% |  | Metabolite_Detected | CSCC[C@H](NC(=O)[C@@H]1CCCN1C(=O)CNC(=O)[C@H](CCCCN)NC(=O)[C@H](Cc1cnc[nH]1)NC(=O)[C@H](CO)NC(=O)[C@H](CC(C)C)NC(=O)[C@H](CCCNC(=N)N)NC(=O)[C@@H]1CCCN1C(=O)[C@H](CCCNC(=N)N)NC(=O)[C@@H]1CCC(=O)N1)C(=O)N1CCC[C@H]1C(=O)N[C@@H](Cc1ccccc1)C(=O)O |  |  |  |  |  |  |
| 2% | Not Active | Metabolite_Notdetected | CCCC[C@H](NC(=O)[C@@H]1CCCN1C(=O)CNC(=O)[C@H](CCCCN)NC(=O)[C@H](Cc1c[nH]cn1)NC(=O)[C@H](CO)NC(=O)N(CC(C)C)NC(=O)[C@H](CCCNC(=N)N)NC(=O)[C@@H]1CCCN1C(=O)[C@H](CCCNC(=N)N)NC(=O)[C@@H]1CCC(=O)N1)C(=O)NC(C)(C)C(=O)N[C@@H](Cc1ccc(Br)cc1)C(=O)O | inactive | inactive |  |  | inactive | inactive |
| 22% | Not Active | Metabolite_Notdetected | CCCC[C@H](NC(=O)[C@@H]1CCCN1C(=O)CNC(=O)[C@H](CCCCN)NC(=O)[C@H](Cc1c[nH]cn1)NC(=O)[C@H](CO)NC(=O)[C@@H](CC(C)C)NC(=O)[C@H](CCCNC(=N)N)NC(=O)[C@@H]1CCCN1C(=O)[C@H](CCCNC(=N)N)NC(=O)[C@@H]1CCC(=O)N1)C(=O)NC(C)(C)C(=O)N[C@@H](Cc1ccc(Br)cc1)C(=O)O |  |  | inactive |  |  |  |
| 62% | Not Active | Metabolite_Notdetected | CCCC[C@H](NC(=O)[C@@H]1CCCN1C(=O)CNC(=O)[C@H](CCCCN)NC(=O)[C@H](Cc1c[nH]cn1)NC(=O)[C@H](CO)NC(=O)[C@H](CC(C)C)NC(=O)[C@](C)(CCCNC(=N)N)NC(=O)[C@@H]1CCCN1C(=O)[C@H](CCCNC(=N)N)NC(=O)[C@@H]1CCC(=O)N1)C(=O)NC(C)(C)C(=O)N[C@@H](Cc1ccc(Br)cc1)C(=O)O |  |  |  |  |  |  |
